Calls of active or inactive are those of the source. The rule behind the calls is not given here.

The text below walks through data of ChEMBL document CHEMBL3351557, “Discovery of Potent and Simplified Piperidinone-Based Inhibitors of the MDM2-p53 Interaction” (ACS Med Chem Lett, 2014).

The test system of series [1] is SJSA-1. Put plainly: Antiproliferative activity against human SJSA1 cells after 3 days by EdU incorporation-based HCS assay in presence of 10% human serum. The class given is functional, cell-based. The conditions noted are these: SJSA-1, 72 h.
Series [2] in a line: Oral bioavailability in rat at 2 mg/kg. The class given is ADME, organism-based. The settings on record: in vivo.
Series [3] concerns SJSA-1. The series can be described thus: Antitumor activity against human SJSA1 cells xenografted in athymic nude mouse assessed as tumor growth inhibition at 50 mg/kg, po bid administered 2 weeks post implantation relative to vehicle-treated control. The conditions noted are these: SJSA-1, po, 336 h, read-out: TGI.
A short description of series [4]: Oral bioavailability in mouse at 5 mg/kg. The class given is ADME, organism-based. The conditions noted are these: in vivo.
Series [5] has as its system Mus musculus. The series can be described thus: Toxicity in human SJSA1 cells xenografted athymic nude mouse assessed as body weight loss at 200 mg/kg, po qd administered 2 weeks post implantation. The class given is organism-based, SJSA-1. More on the design: dose 200 mg/kg, route oral. The conditions noted are these: in vivo, 336 h. A digest of the protocol:
(§1)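 Female athymic nude mice were implanted subcutaneously with 5 × 10⁶ SJSA-1 cells. Oral gavage of vehicle or compound (50, 100 or 200 mg/kg QD; 50 or 100 mg/kg BID) began on day 14, when tumours were about 200 mm³. There were 10 mice per group, and tumours were measured twice weekly.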

Series [6] has as its system SJSA-1. The series can be described thus: Increase in p21 mRNA expression in tumor of human SJSA1 cells xenografted athymic nude mouse compound administered as single oral dose 2 weeks post implantation measured 4 to 8 hrs post dose relative to vehicle-treated control. The class given is functional. In outline: (§2)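 SJSA-1 osteosarcoma cells were implanted in mice 2 weeks before a single oral dose (100 or 200 mg/kg in one study; 50, 100 or 200 mg/kg in another). Tumour p21 mRNA, a p53 transcriptional target, was measured at several times after dosing and expressed relative to vehicle-treated controls.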

Series [7] relates to SJSA-1. Put plainly: Antitumor activity against human SJSA1 cells xenografted in athymic nude mouse assessed as tumor growth inhibition at 100 mg/kg, po qd administered 2 weeks post implantation relative to vehicle-treated control. The conditions noted are these: SJSA-1, po, 336 h, read-out: TGI.
The nature of series [8]: Clearance in rat at 0.5 mg/kg, iv. The conditions noted are these: in vivo.
For series [9], the system named is SJSA-1. The series can be described thus: Increase in p21 mRNA expression in tumor of human SJSA1 cells xenografted athymic nude mouse at 50 to 200 mg/kg, po administered as single dose 2 weeks post implantation relative to vehicle-treated control. The class given is functional, organism-based. A digest of the protocol:
as §2

The subject of series [10] is Mus musculus. Put plainly: Toxicity in human SJSA1 cells xenografted athymic nude mouse assessed as body weight loss at 100 mg/kg, po bid administered 2 weeks post implantation. More on the design: dose 100 mg/kg, route oral. The settings on record: in vivo, 336 h. The class given is organism-based, SJSA-1. In outline:
as §1

Series [11] is described as follows: Clearance in rat at 0.5 mg/kg, iv. The class given is ADME, organism-based. Set-up: dose 0.5 mg/kg, route intravenous. The conditions noted are these: in vivo.
For series [12], the system named is SJSA-1. The series can be described thus: Increase in p21 mRNA expression in tumor of human SJSA1 cells xenografted athymic nude mouse at 100 mg/kg, po as single dose administered 2 weeks post implantation measured 4 hrs post dose relative to vehicle-treated control. The class given is functional, organism-based. Set-up: dose 100 mg/kg. A digest of the protocol:
as §2

Series [13] is described as follows: Intrinsic clearance in rat hepatocytes assessed per million cells. The class given is ADME, cell-based, Hepatocyte. The conditions noted are these: read-out: CLH.
Series [14] is described as follows: Clearance in mouse at 1 mg/kg, iv. The class given is ADME, organism-based. More on the design: dose 1 mg/kg, route intravenous. The settings on record: in vivo.
In series [15] the target is T1, Tumour suppressor p53/oncoprotein Mdm2 (Homo sapiens, UniProt Q00987). Put plainly: Inhibition of human MDM2 (1-188 aa) -p53 (1-83 aa) interaction expressed in Escherichia coli after 18 hrs by HTRF assay in presence of 15% human serum.
The target of series [16] is T1, Tumour suppressor p53/oncoprotein Mdm2. Put plainly: Inhibition of human MDM2 (1-188 aa) -p53 (1-83 aa) interaction expressed in Escherichia coli after 18 hrs by HTRF assay.
Series [17] can be described thus: Half life in rat at 0.5 mg/kg, iv. The class given is ADME, organism-based. Set-up: dose 0.5 mg/kg, route intravenous. The conditions noted are these: in vivo.
Series [18] is described as follows: Half life in mouse. The class given is ADME, organism-based. The settings on record: in vivo.
The nature of series [19]: Bioavailability in rat at 0.5 mg/kg, iv. The class given is ADME, organism-based. The settings on record: in vivo.
Series [20] in a line: Clearance in mouse. The class given is ADME, organism-based. The settings on record: in vivo.
Series [21] in a line: Intrinsic clearance in human hepatocytes assessed per million cells. The class given is ADME, cell-based, Hepatocyte. The conditions noted are these: read-out: CLH.

T1 sequence (P04637 whole entry, the tested form may be a part): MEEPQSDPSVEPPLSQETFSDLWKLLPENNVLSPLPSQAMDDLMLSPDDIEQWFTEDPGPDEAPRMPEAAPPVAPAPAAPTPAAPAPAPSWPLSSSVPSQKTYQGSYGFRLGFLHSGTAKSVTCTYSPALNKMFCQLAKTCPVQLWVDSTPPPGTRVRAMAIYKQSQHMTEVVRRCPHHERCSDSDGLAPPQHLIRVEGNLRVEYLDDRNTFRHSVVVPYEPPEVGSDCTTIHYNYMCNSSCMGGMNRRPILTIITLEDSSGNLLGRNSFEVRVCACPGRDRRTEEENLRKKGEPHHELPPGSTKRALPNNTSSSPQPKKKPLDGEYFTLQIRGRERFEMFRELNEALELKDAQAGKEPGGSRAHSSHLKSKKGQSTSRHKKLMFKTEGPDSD
T1 sequence (Q00987 whole entry, the tested form may be a part): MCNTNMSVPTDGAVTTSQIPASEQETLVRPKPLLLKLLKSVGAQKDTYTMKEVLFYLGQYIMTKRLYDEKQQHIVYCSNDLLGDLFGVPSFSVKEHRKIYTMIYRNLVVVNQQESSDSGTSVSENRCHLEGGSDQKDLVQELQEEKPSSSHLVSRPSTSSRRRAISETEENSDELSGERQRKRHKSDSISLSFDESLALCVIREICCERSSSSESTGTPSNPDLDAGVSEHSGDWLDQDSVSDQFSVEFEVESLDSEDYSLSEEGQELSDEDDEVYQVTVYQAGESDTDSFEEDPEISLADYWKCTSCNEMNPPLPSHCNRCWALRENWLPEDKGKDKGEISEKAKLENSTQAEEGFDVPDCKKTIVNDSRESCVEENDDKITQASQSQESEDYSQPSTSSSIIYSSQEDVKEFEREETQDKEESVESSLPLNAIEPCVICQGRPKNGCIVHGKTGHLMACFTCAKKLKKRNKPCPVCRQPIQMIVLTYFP

Turning to `CC(C)[C@@H](c1ccccn1)N1C(=O)[C@@](C)(CC(=O)O)C[C@H](c2cccc(Cl)c2)[C@H]1c1ccc(Cl)cc1`, in the series on SJSA-1 [1], the IC50 was determined as 290 nM.
Turning to `CC[C@@H](c1cccc(C2CC2)n1)N1C(=O)[C@@](C)(CC(=O)O)CC(c2cccc(Cl)c2)[C@H]1c1ccc(Cl)cc1` (single isomer, unassigned), the IC50 with SJSA-1 [1] was 1820 nM.
`CC(C)N1C(=O)[C@@](C)(CC(=O)O)C[C@H](c2cccc(Cl)c2)[C@H]1c1ccc(Cl)cc1`: the bioavailability in [2] was found to be 48%; in series [4], 32%. For the same compound, in the series on SJSA-1 [3], the inhibition in vivo at 50 mg/kg was determined as 82%. Also, the IC50 in the series with SJSA-1 [1] came out at 380 nM. Also, the Activity result with Mus musculus [5] and with Mus musculus [10] was “Toxic” each time. Moreover, the result in the series with SJSA-1 [6], with SJSA-1 [9] and in the series on SJSA-1 [12] was Active. The inhibition in vivo at 100 mg/kg in the series with SJSA-1 [7] came to 96%. In addition, the clearance in series [8] is 17.3 mL/min/kg; in [11], 17.3 mL/min/kg; in series [14] it was 17.2 mL/min/kg. Besides, in [13], the hepatocyte CLint was found to be 8.5 µL/min/1e6 cells.
Consider `CC[C@@H](c1ccc(C)cn1)N1C(=O)[C@@](C)(CC(=O)O)CC(c2cccc(Cl)c2)[C@H]1c1ccc(Cl)cc1` (single isomer, unassigned), for which the IC50 was 123 nM in series [15], 900 nM with SJSA-1 [1] and 7 nM in series [16].
Take `C[C@]1(CC(=O)O)C[C@H](c2cccc(Cl)c2)[C@@H](c2ccc(Cl)cc2)N(c2ccccn2)C1=O`: the half-inhibitory concentration (IC50) in [15] amounted to 122 nM; in [16] it was 13 nM. In series [11], this compound showed a clearance of 36 mL/min/kg.
Take `CCC[C@@H](c1ccccn1)N1C(=O)[C@@](C)(CC(=O)O)C[C@H](c2cccc(Cl)c2)[C@H]1c1ccc(Cl)cc1`: the concentration for half-maximal inhibition (IC50) in the series on SJSA-1 [1] was 990 nM. In series [17], this compound gave a half-life of 6.9 h. In [11], this compound showed a clearance of 3.33 mL/min/kg.
In the case of `CC[C@@H]([C@@H]1CCCO1)N1C(=O)[C@@](C)(CC(=O)O)C[C@H](c2cccc(Cl)c2)[C@H]1c1ccc(Cl)cc1`, the IC50 with SJSA-1 [1] amounted to 123 nM.
The same measure, in the same setting: in the case of `CC[C@@H]([C@H](C)OC)N1C(=O)[C@@](C)(CC(=O)O)C[C@H](c2cccc(Cl)c2)[C@H]1c1ccc(Cl)cc1` it was 143 nM.
As to `C[C@@H](c1ccccn1)N1C(=O)[C@@](C)(CC(=O)O)C[C@H](c2cccc(Cl)c2)[C@H]1c1ccc(Cl)cc1`, the IC50 was found to be 62 nM in series [15], 420 nM with SJSA-1 [1] and 10 nM in series [16].
Consider `CC[C@@H](c1ncccn1)N1C(=O)[C@@](C)(CC(=O)O)C[C@H](c2cccc(Cl)c2)[C@H]1c1ccc(Cl)cc1`, for which, in the series on SJSA-1 [1], the IC50 amounted to 420 nM.
Turning to `C[C@]1(CC(=O)O)C[C@H](c2cccc(Cl)c2)[C@@H](c2ccc(Cl)cc2)N(c2ccccc2)C1=O`, the IC50 in series [15] stood at 55 nM; in [16], 4 nM. Also, in [11], the clearance is 40.8 mL/min/kg.
Take `CC[C@@H](c1cccc(Cl)n1)N1C(=O)[C@@](C)(CC(=O)O)C[C@H](c2cccc(Cl)c2)[C@H]1c1ccc(Cl)cc1`: in the series with SJSA-1 [1], the concentration for half-maximal inhibition (IC50) came out at 210 nM. Further, the clearance in [11] is 20 mL/min/kg.
In the case of `CC[C@@H](c1ncccc1C)N1C(=O)[C@@](C)(CC(=O)O)C[C@H](c2cccc(Cl)c2)[C@H]1c1ccc(Cl)cc1`, the half-maximal inhibitory concentration (IC50) in [15] was determined as 183 nM; with SJSA-1 [1] it was 310 nM; in series [16], 5 nM.
As for `CC[C@@H](c1cnco1)N1C(=O)[C@@](C)(CC(=O)O)C[C@H](c2cccc(Cl)c2)[C@H]1c1ccc(Cl)cc1`, the IC50 came out at 36 nM in series [15], 840 nM in the series on SJSA-1 [1] and 8 nM in [16].
Take `CCC(CC)N1C(=O)[C@@](C)(CC(=O)O)C[C@H](c2cccc(Cl)c2)[C@H]1c1ccc(Cl)cc1`: the values for the bioavailability in [2] and in [4] were 38% and 42%, respectively. For the same compound, the Activity entry with SJSA-1 [6] is “Dose-dependent effect”; in the series with SJSA-1 [9] (TDE = time-dependent effect), “tde”. Besides, the clearance in series [8] was 7.5 mL/min/kg; in series [11], 7.5 mL/min/kg; in series [14] it was 16.5 mL/min/kg. Moreover, the hepatocyte CLint in series [13] was found to be 18.8 µL/min/1e6 cells.
Regarding `CC[C@@H](c1ccccn1)N1C(=O)[C@@](C)(CC(=O)O)CC(c2cccc(Cl)c2)[C@H]1c1ccc(Cl)cc1` (single isomer, unassigned), in the series with SJSA-1 [1], the IC50 is 430 nM. Besides, the half-life in series [18] is 1.9 h; in [17], 3.5 h. In addition, the bioavailability in [19] came to 79%. The compound also had a clearance in series [20] of 51.7 mL/min/kg. The hepatocyte CLint in series [13] was 13 µL/min/1e6 cells; in series [21], 7 µL/min/1e6 cells.
With `CC[C@@H](c1ccncc1)N1C(=O)[C@@](C)(CC(=O)O)C[C@H](c2cccc(Cl)c2)[C@H]1c1ccc(Cl)cc1`, in the series with SJSA-1 [1], the half-maximal inhibitory concentration (IC50) came to 460 nM.
As for `CC[C@@H](c1cccc(C)n1)N1C(=O)[C@@](C)(CC(=O)O)C[C@H](c2cccc(Cl)c2)[C@H]1c1ccc(Cl)cc1`, in the series with SJSA-1 [1], the IC50 was 280 nM. This compound had a clearance in [11] of 15.5 mL/min/kg.
As for `CC[C@@H](c1cc(C)ccn1)N1C(=O)[C@@](C)(CC(=O)O)C[C@H](c2cccc(Cl)c2)[C@H]1c1ccc(Cl)cc1`, the figures for the 50% inhibitory concentration (IC50) (in series [15]; in the series with SJSA-1 [1]; in series [16]) were 60 nM, 890 nM and 6 nM, respectively.
